From ChEMBL document CHEMBL4402601, “Discovery of a Silicon-Containing Pan-Genotype Hepatitis C Virus NS5A Inhibitor” (J Med Chem, 2020)

Legend:
Hepatitis C virus [1] = assay: Antiviral activity against Hepatitis C virus subtype 3a subgenomic replicon expressing NS5A infected in human HuH7 cells assessed as reduction in viral replication incubated for 3 days by luciferase reporter gene assay; assay type: functional, organism-based, Hepacivirus hominis; settings: Huh-7, 72 h
How it was run: (§1)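 HCV replicon cell assay; inhibition of replication read as decrease in luciferase signal. Percent inhibition computed at each compound concentration; EC50 (pM) from nonlinear regression fit to a 4-parameter logistic equation. Values are means of triplicate wells, with each experiment run at least twice.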

Hepatitis C virus [2] = assay: Antiviral activity against Hepatitis C virus subtype 6a subgenomic replicon expressing NS5A infected in human HuH7 cells assessed as reduction in viral replication incubated for 3 days by luciferase reporter gene assay; assay type: functional, organism-based, Hepacivirus hominis; settings: Huh-7, 72 h; how it was run: as §1
Hepatitis C virus [3] = assay: Antiviral activity against Hepatitis C virus subtype 1b Con1 subgenomic replicon expressing NS5A infected in human HuH7 cells assessed as reduction in viral replication incubated for 3 days by luciferase reporter gene assay; assay type: functional, organism-based, Hepacivirus hominis; settings: subtype 1b Con1, Huh-7, 72 h; how it was run: as §1
Hepatitis C virus [4] = assay: Antiviral activity against Hepatitis C virus subtype 1a H77 subgenomic replicon expressing NS5A infected in human HuH7 cells assessed as reduction in viral replication incubated for 3 days by luciferase reporter gene assay; assay type: functional, organism-based, Hepacivirus hominis; settings: subtype 1a H77, Huh-7, 72 h; how it was run: as §1
Hepatitis C virus [5] = assay: Potency index, ratio of EC50 of to EC50 of compound for antiviral activity against Hepatitis C virus subtype 6a subgenomic replicon expressing NS5A infected in human HuH7 cells assessed as reduction in viral replication incubated for 3 days by luciferase reporter gene assay; assay type: functional, Hepacivirus hominis
[6] = Drug distribution in mouse plasma at 10 mg/kg, po incubated for 3 hrs by UPLC-MS/MS analysis; assay type: ADME, organism-based
How it was run: (§2)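 Oral dosing in mice and rats; compound measured in plasma and liver by UPLC-MS/MS at each time point, n = 3 (mean ± SD). LPR is mean liver concentration divided by mean plasma concentration.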

[7] = Drug distribution in mouse liver at 10 mg/kg, po incubated for 24 hrs by UPLC-MS/MS analysis; assay type: ADME, organism-based; settings: read-out: Drug uptake; how it was run: as §2
[8] = Ratio of drug distribution in rat liver to drug distribution in rat plasma measured after 0.5 hrs by UPLC-MS/MS analysis; assay type: ADME, cell-free; how it was run: as §2
[9] = Ratio of drug distribution in mouse liver to drug distribution in mouse plasma measured after 3 hrs by UPLC-MS/MS analysis; assay type: ADME, cell-free; how it was run: as §2
[10] = Drug distribution in rat liver at 10 mg/kg, po incubated for 0.5 hrs by UPLC-MS/MS analysis; assay type: ADME, organism-based; settings: read-out: Drug uptake; how it was run: as §2
[11] = Drug distribution in mouse plasma at 10 mg/kg, po incubated for 0.5 hrs by UPLC-MS/MS analysis; assay type: ADME, organism-based; how it was run: as §2
[12] = Drug distribution in mouse liver at 10 mg/kg, po incubated for 3 hrs by UPLC-MS/MS analysis; assay type: ADME, organism-based; settings: read-out: Drug uptake; how it was run: as §2
[13] = Ratio of drug distribution in rat liver to drug distribution in rat plasma measured after 8 hrs by UPLC-MS/MS analysis; assay type: ADME, cell-free; how it was run: as §2
[14] = Ratio of drug distribution in mouse liver to drug distribution in mouse plasma measured after 24 hrs by UPLC-MS/MS analysis; assay type: ADME, cell-free; how it was run: as §2
[15] = Drug distribution in mouse plasma at 10 mg/kg, po incubated for 24 hrs by UPLC-MS/MS analysis; assay type: ADME, organism-based; how it was run: as §2
[16] = Drug distribution in rat liver at 10 mg/kg, po incubated for 8 hrs by UPLC-MS/MS analysis; assay type: ADME, organism-based; settings: read-out: Drug uptake; how it was run: as §2
[17] = Drug distribution in rat plasma at 10 mg/kg, po incubated for 0.5 hrs by UPLC-MS/MS analysis; assay type: ADME, organism-based; how it was run: as §2
[18] = Ratio of drug distribution in rat liver to drug distribution in rat plasma measured after 3 hrs by UPLC-MS/MS analysis; assay type: ADME, cell-free; how it was run: as §2
[19] = Drug distribution in rat plasma at 10 mg/kg, po incubated for 3 hrs by UPLC-MS/MS analysis; assay type: ADME, organism-based; how it was run: as §2
[20] = Ratio of drug distribution in mouse liver to drug distribution in mouse plasma measured after 0.5 hrs by UPLC-MS/MS analysis; assay type: ADME, cell-free; how it was run: as §2
[21] = Drug distribution in mouse liver at 10 mg/kg, po incubated for 0.5 hrs by UPLC-MS/MS analysis; assay type: ADME, organism-based; settings: read-out: Drug uptake; how it was run: as §2
[22] = Drug distribution in rat plasma at 10 mg/kg, po incubated for 8 hrs by UPLC-MS/MS analysis; assay type: ADME, organism-based; how it was run: as §2
[23] = Drug distribution in rat liver at 10 mg/kg, po incubated for 3 hrs by UPLC-MS/MS analysis; assay type: ADME, organism-based; settings: read-out: Drug uptake; how it was run: as §2
[24] = Metabolic stability in rat liver microsomes assessed as compound remaining at 1 uM incubated for 60 mins by UPLC-MS/MS analysis; assay type: ADME, Microsome; settings: read-out: Stability
How it was run: (§3)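 Pooled mouse, rat or human liver microsomes (0.5 mg/mL) with 1 μM compound, 1 mM NADPH, 5 mM MgCl₂ and 100 mM potassium phosphate pH 7.4. Pre-incubated 5 min at 37 °C, started with NADPH, then run 60 min at 37 °C. Quenched with ice-cold acetonitrile containing internal standard; parent remaining measured by UPLC-MS/MS.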

[25] = Metabolic stability in mouse liver microsomes assessed as compound remaining at 1 uM incubated for 60 mins by UPLC-MS/MS analysis; assay type: ADME, Microsome; settings: read-out: Stability; how it was run: as §3
[26] = Metabolic stability in human liver microsomes assessed as compound remaining at 1 uM incubated for 60 mins by UPLC-MS/MS analysis; assay type: ADME, Microsome; settings: read-out: Stability; how it was run: as §3

Structure (SMILES)	EC50 (Hepatitis C virus [1])	EC50 (Hepatitis C virus [2])	EC50 (Hepatitis C virus [3])	EC50 (Hepatitis C virus [4])	further results
CC[Si](CC)(CC)c1ccc(N2[C@H](c3ccc(NC(=O)[C@@H]4CCCN4C(=O)[C@@H](NC(=O)OC)C(C)C)cc3)CC[C@H]2c2ccc(NC(=O)[C@@H]3CCCN3C(=O)[C@@H](NC(=O)OC)C(C)C)cc2)cc1	5.8 pM	817 pM	2.8 pM	11 pM	
COC(=O)N[C@H](C(=O)N1CCC[C@H]1C(=O)Nc1ccc([C@@H]2CC[C@@H](c3ccc(NC(=O)[C@@H]4CCCN4C(=O)[C@@H](NC(=O)OC)C(C)C)cc3)N2c2cc(F)c(N3CC[Si](C)(C)CC3)c(F)c2)cc1)C(C)C	11 pM	88 pM	0.4 pM	0.9 pM	
COC(=O)N[C@H](C(=O)N1CCC[C@H]1C(=O)Nc1ccc([C@@H]2CC[C@@H](c3ccc(NC(=O)[C@@H]4CCCN4C(=O)[C@@H](NC(=O)OC)[C@@H](C)OC)cc3)N2c2ccc(N3CC[Si](C)(C)CC3)c(F)c2)cc1)[C@@H](C)OC	6 pM	242 pM	2.9 pM	12 pM	
COC(=O)N[C@H](C(=O)N1CCC[C@H]1C(=O)Nc1ccc([C@@H]2CC[C@@H](c3ccc(NC(=O)[C@@H]4CCCN4C(=O)[C@@H](NC(=O)OC)C(C)C)cc3)N2c2ccc(N3CC[Si](C)(C)CC3)c(F)c2)cc1)C(C)C	8.8 pM	182 pM	0.4 pM	0.8 pM	
COC(=O)N[C@H](C(=O)N1CCC[C@H]1C(=O)Nc1ccc([C@@H]2CC[C@@H](c3ccc(NC(=O)[C@@H]4CCCN4C(=O)[C@@H](NC(=O)OC)[C@@H](C)OC)cc3)N2c2ccc([Si](C)(C)C(C)(C)C)cc2)cc1)[C@@H](C)OC	3 pM	80 pM	1.4 pM	7.9 pM	Ratio EC50 (Hepatitis C virus [5]): 10
COC(=O)N[C@H](C(=O)N1CCC[C@H]1C(=O)Nc1ccc([C@H]2CC[C@H](c3ccc(NC(=O)[C@@H]4CCCN4C(=O)[C@@H](NC(=O)OC)[C@@H](C)OC)cc3)N2c2ccc(N3CC[Si](C)(C)CC3)c(F)c2)cc1)[C@@H](C)OC	14 pM	454 pM	16 pM	65 pM	
COC(=O)N[C@H](C(=O)N1CCC[C@H]1C(=O)Nc1ccc([C@H]2CC[C@H](c3ccc(NC(=O)[C@@H]4CCCN4C(=O)[C@@H](NC(=O)OC)[C@@H](C)OC)cc3)N2c2cc(F)c(N3CC[Si](C)(C)CC3)c(F)c2)cc1)[C@@H](C)OC	4.8 pM	114 pM	1.7 pM	12 pM	
COC(=O)N[C@H](C(=O)N1CCC[C@H]1C(=O)Nc1ccc([C@H]2CC[C@H](c3ccc(NC(=O)[C@@H]4CCCN4C(=O)[C@@H](NC(=O)OC)C(C)C)cc3)N2c2cc(F)c(N3CC[Si](C)(C)CC3)c(F)c2)cc1)C(C)C	37 pM	463 pM	0.4 pM	0.9 pM	
CC[Si](CC)(CC)c1ccc(N2[C@H](c3ccc(NC(=O)[C@@H]4CCCN4C(=O)[C@@H](NC(=O)OC)[C@@H](C)OC)cc3)CC[C@H]2c2ccc(NC(=O)[C@@H]3CCCN3C(=O)[C@@H](NC(=O)OC)[C@@H](C)OC)cc2)cc1	2 pM	121 pM	1 pM	2.3 pM	Ratio EC50 (Hepatitis C virus [5]): 7
COC(=O)N[C@H](C(=O)N1CCC[C@H]1c1nc2cc([C@@H]3CC[C@@H](c4cc5nc([C@@H]6CCCN6C(=O)[C@@H](NC(=O)OC)[C@@H](C)OC)[nH]c5cc4F)N3c3cc(F)c(N4CCC(c5ccc(F)cc5)CC4)c(F)c3)c(F)cc2[nH]1)[C@@H](C)OC					concentration at 3 h [6]: 1540 ng/mL; concentration at 24 h [7]: 69.6 ng/g; Kp at 0.5 h [8]: 1.5; Kp at 3 h [9]: 0.39; concentration at 0.5 h [10]: 155 ng/g; concentration at 0.5 h [11]: 414 ng/mL; concentration at 3 h [12]: 193 ng/g; Kp at 8 h [13]: 0.63; Kp at 24 h [14]: 0.11; concentration at 24 h [15]: 718 ng/mL; concentration at 8 h [16]: 18.9 ng/g; concentration at 0.5 h [17]: 103 ng/mL; Kp at 3 h [18]: 1.1; concentration at 3 h [19]: 96.4 ng/mL; Kp at 0.5 h [20]: 0.43; concentration at 0.5 h [21]: 94 ng/g; concentration at 8 h [22]: 30.1 ng/mL; concentration at 3 h [23]: 102 ng/g
COC(=O)N[C@H](C(=O)N1CCC[C@H]1C(=O)Nc1ccc([C@H]2CC[C@H](c3ccc(NC(=O)[C@@H]4CCCN4C(=O)[C@@H](NC(=O)OC)C(C)C)cc3)N2c2ccc(N3CC[Si](C)(C)CC3)c(F)c2)cc1)C(C)C	51 pM	831 pM	0.5 pM	0.8 pM	
COC(=O)N[C@H](C(=O)N1CCC[C@H]1C(=O)Nc1ccc([C@@H]2CC[C@@H](c3ccc(NC(=O)[C@@H]4CCCN4C(=O)[C@@H](NC(=O)OC)[C@@H](C)OC)cc3)N2c2ccc([Si](C)(C)C)cc2)cc1)[C@@H](C)OC	7 pM	247 pM	1.6 pM	12 pM	
COC(=O)N[C@H](C(=O)N1CCC[C@H]1C(=O)Nc1ccc([C@@H]2CC[C@@H](c3ccc(NC(=O)[C@@H]4CCCN4C(=O)[C@@H](NC(=O)OC)C(C)C)cc3)N2c2ccc(C(C)(C)C)cc2)cc1)C(C)C [OMBITASVIR]					remaining at 1 h, 1 µM [24]: 73.5%; remaining at 1 h, 1 µM [25]: 63.5%; remaining at 1 h, 1 µM [26]: 82.5%
